Our source for the Activity and EC50 values is ChEMBL document CHEMBL1140944, “A new class of vitamin D analogues that induce structural rearrangement of the ligand-binding pocket of the receptor” (J Med Chem, 2009).

Assay [1] relates to HEK293. Put plainly: Inhibition of 1,25-(OH)2D3-induced CYP24A1 mRNA expression in HEK293 cells at 10^-6 M after 24 hrs by quantitative real time PCR. The following applies: Homo sapiens. It counts as functional, cell-based. In short, it runs like this: (§1)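 HEK293 cells were treated for 24 h with 10^-6 M compound, without (12) or with (15) 10^-8 M 1,25-(OH)₂D₃. CYP24A1 mRNA was measured by quantitative real-time RT-PCR and normalized to actin mRNA; mean ± SD of triplicates.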
A general note: In qPCR the cycle at which signal appears reflects the starting amount.

Another assay addresses T1, Vitamin D3 receptor (Bos taurus, UniProt Q28037).
T1 sequence (Q28037 whole entry): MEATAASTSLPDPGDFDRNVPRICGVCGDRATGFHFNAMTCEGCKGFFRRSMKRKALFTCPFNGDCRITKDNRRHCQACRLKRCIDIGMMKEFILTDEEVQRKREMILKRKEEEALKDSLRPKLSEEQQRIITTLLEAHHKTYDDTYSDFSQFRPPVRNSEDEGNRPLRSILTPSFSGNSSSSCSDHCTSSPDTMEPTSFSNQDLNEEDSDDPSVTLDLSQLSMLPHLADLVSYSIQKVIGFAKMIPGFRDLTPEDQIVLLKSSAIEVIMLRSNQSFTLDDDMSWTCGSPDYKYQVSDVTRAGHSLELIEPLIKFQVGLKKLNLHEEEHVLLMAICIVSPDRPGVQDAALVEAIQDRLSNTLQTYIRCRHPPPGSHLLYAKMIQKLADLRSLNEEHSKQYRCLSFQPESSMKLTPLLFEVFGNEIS
Put plainly: Displacement of [3H]1,25-(OH)2D3 from bovine thymus vitamin D receptor. Put shortly:
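Bovine thymus VDR was dissolved in 0.05 M phosphate buffer, pH 7.4, with 0.3 M KCl and 5 mM DTT. Free ligand was removed with dextran-coated charcoal (20 min, 4 °C) and supernatant radioactivity counted. Nonspecific binding was subtracted; EC₅₀ came from dose-response curves; duplicate.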
On the technique in general: Loss of bound radioactivity is the signal in a displacement assay; it reports binding, not function.

In assay [2] the target is T2, Vitamin D3 receptor (Homo sapiens) (UniProt P11473).
T2 sequence (whole entry): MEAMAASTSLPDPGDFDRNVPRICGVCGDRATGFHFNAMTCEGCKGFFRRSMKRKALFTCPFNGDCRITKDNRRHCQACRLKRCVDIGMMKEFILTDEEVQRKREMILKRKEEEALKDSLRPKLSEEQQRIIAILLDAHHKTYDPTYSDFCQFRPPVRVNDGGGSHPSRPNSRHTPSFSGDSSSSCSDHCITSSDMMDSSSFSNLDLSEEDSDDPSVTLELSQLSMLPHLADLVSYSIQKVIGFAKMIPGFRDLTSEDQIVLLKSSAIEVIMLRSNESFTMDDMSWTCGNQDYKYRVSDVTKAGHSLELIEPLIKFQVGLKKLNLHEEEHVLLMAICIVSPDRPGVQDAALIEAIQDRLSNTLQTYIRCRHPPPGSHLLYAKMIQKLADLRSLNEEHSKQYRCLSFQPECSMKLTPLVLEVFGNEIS
Put plainly: Antagonist activity at full length human VDR expressed in african green monkey Cos7 cells overexpressing mouse osteopontin vitamin D-responsive element assessed as inhibition of 1,25-(OH)2D3-induced transcriptional activation after 16 hrs by dual luciferase reporter gene assay. It counts as functional, cell-based. As to conditions: COS-7. Put shortly:
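Cos7 cells were transfected with full-length hVDR, the SPPx3-TK-Luc osteopontin VDRE reporter and pRL-CMV. Test ligands were given together with 10^-9 M 1,25-(OH)₂D₃ for 16 h. Dual luciferase signal was normalized to the sea pansy control, with activity at 10^-8 M 1,25-(OH)₂D₃ set as 1; triplicate.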
(A reporter such as luciferase makes a cellular process visible.)

Assay [3] has as its target T2, Vitamin D3 receptor (Homo sapiens). Put plainly: Agonist activity at full length human VDR expressed in HEK293 cells overexpressing mouse osteopontin vitamin D-responsive element assessed as transcriptional activation after 16 hrs by dual luciferase reporter gene assay. It is filed as functional, cell-based.
Assay [4] shares this target. Put plainly: Antagonist activity at full length human VDR expressed in HEK293 cells overexpressing mouse osteopontin vitamin D-responsive element assessed as inhibition of 1,25-(OH)2D3-induced transcriptional activation after 16 hrs by dual luciferase reporter gene assay. It counts as functional, cell-based.
In assay [5] the test system is HL-60. Put plainly: Induction of cell differentiation in human HL60 cells after 4 days by NBT reduction assay. It is filed as functional, cell-based. In short, it runs like this: (§2)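 HL-60 promyelocytic leukemia cells were plated at 2 × 10⁵ cells/plate in Eagle's modified medium. Compound was added at 10^-6, 10^-7 or 10^-8 M for 4 days. Differentiation was scored by nitro blue tetrazolium reduction.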

For assay [6], the system named is HL-60. Put plainly: Inhibition of 1,25-(OH)2D3-induced cell differentiation in human HL60 cells assessed as morphological changes at 10^-6 M by Wright-Geimsa staining. It counts as functional, cell-based. In short, it runs like this:
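HL-60 cells were stained with Wright-Giemsa and their morphology examined by light microscopy.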

Assay [7] relates to T3, Vitamin D3 receptor (Homo sapiens), P11473 [H305A].
T3 sequence (whole entry): T2 sequence (whole entry) with H305A
Put plainly: Agonist activity at full length human VDR H305A mutant expressed in african green monkey COS7 cells overexpressing mouse osteopontin vitamin D-responsive element assessed as transcriptional activation at 10^-6 M after 16 hrs by dual luciferase reporter gene assay. It counts as functional, cell-based. The following applies: COS-7. Put shortly:
(§3)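 COS-7 cells in DMEM with 5% FBS, seeded at 2 × 10⁴ per well. After 24 h they were lipofected with the mutant hVDR plasmid (pCMX-hVDR), the SPPx3-TK-Luc reporter (three mouse osteopontin VDREs) and the pRL-CMV control. After 8 h, ligand was added at 10^-6 M, or ethanol vehicle, for 16 h. Firefly luciferase was normalized to the internal control; triplicate.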

In assay [8] the test system is HL-60. Put plainly: Inhibition of 1,25-(OH)2D3-induced differentiation in human HL60 cells after 4 days by NBT reduction assay.
In assay [9] the test system is HL-60. Put plainly: Inhibition of 1,25-(OH)2D3-induced cell differentiation in human HL60 cells after 4 days by NBT reduction assay. It counts as functional, cell-based. Put shortly: as §2
For assay [10], the system named is HEK293. Put plainly: Inhibition of 1,25-(OH)2D3-induced CYP24A1 mRNA expression in HEK293 cells after 24 hrs by real time PCR. It is filed as functional, cell-based. As to conditions: Homo sapiens. Put shortly: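 HEK293 cells were exposed to the indicated compound concentrations for 24 h. CYP24A1 mRNA was quantified by real-time RT-PCR against actin; triplicate.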

Assay [11] addresses T2, Vitamin D3 receptor (Homo sapiens). Put plainly: Antagonist activity at human VDR expressed in african green monkey COS7 cells overexpressing GAL4 response element assessed as RXRalpha recruitment by mammalian two hybrid assay. It is filed as functional, cell-based. The following applies: COS-7.
The target is the same in assay [12]. Put plainly: Antagonist activity at human VDR expressed in african green monkey COS7 cells overexpressing GAL4 response element assessed as SRC1 peptide recruitment by mammalian two hybrid assay. It is filed as functional, cell-based. The following applies: COS-7.
Assay [13] shares this target. Put plainly: Agonist activity at human VDR expressed in african green monkey COS7 cells overexpressing GAL4 response element assessed as SRC1 peptide recruitment by mammalian two hybrid assay. It is filed as functional, cell-based. The following applies: COS-7.
For assay [14] the target is unchanged. Put plainly: Agonist activity at full length human VDR expressed in african green monkey Cos7 cells overexpressing mouse osteopontin vitamin D-responsive element assessed as transcriptional activation after 16 hrs by dual luciferase reporter gene assay. It counts as functional, cell-based. As to conditions: COS-7. Put shortly:
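COS-7 cells in DMEM with 5% FBS were lipofected with full-length pCMX-hVDR, the SPPx3-TK-Luc osteopontin VDRE reporter and pRL-CMV. After 8 h, ligand or ethanol vehicle was added for 16 h. Dual luciferase read-out was normalized to the internal control. Activity at 10^-8 M 1,25-(OH)₂D₃ was set as 1; triplicate.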

Assay [15] shares this target. Put plainly: Agonist activity at human VDR expressed in african green monkey COS7 cells overexpressing GAL4 response element assessed as RXRalpha recruitment by mammalian two hybrid assay. As to conditions: COS-7. It is filed as functional, cell-based.
Assay [16] relates to HEK293. Put plainly: Induction of CYP24A1 mRNA expression in HEK293 cells at 10^-6 M after 24 hrs by quantitative real time PCR. It counts as functional, cell-based. The following applies: Homo sapiens. In short, it runs like this: as §1
The test system of assay [17] is T4, Vitamin D3 receptor (Homo sapiens), P11473 [H397A].
T4 sequence (whole entry): T2 sequence (whole entry) with H397A
Put plainly: Agonist activity at full length human VDR H397A mutant expressed in african green monkey COS7 cells overexpressing mouse osteopontin vitamin D-responsive element assessed as transcriptional activation at 10^-6 M after 16 hrs by dual luciferase reporter gene assay. It is filed as functional, cell-based. As to conditions: COS-7. In short, it runs like this:
as §3

Numbering of substitutions follows the chain as printed. The source made the active and inactive calls. No cut-off for these calls is given here.

The term EC50 denotes the concentration at which the effect is half-maximal. Take `C=C1/C(=C\C=C2/CCC[C@]3(C)[C@@H]([C@H](C)[C@@H](CCCC)C[C@H](O)C(C)C)CC[C@@H]23)C[C@@H](O)C[C@@H]1O`: the outcome in the assay with HEK293 [1] was Active. On Vitamin D3 receptor, this compound returned an EC50 of 3.8 nM. For the same compound, the Activity entry in assay [2], in [3] and in assay [4] was “Dose-dependent effect” throughout. Moreover, the result with HL-60 [5] was inactive.
For the compound `C=C1/C(=C\C=C2/CCC[C@]3(C)[C@@H]([C@H](C)CCCC(C)(C)O)CC[C@@H]23)C[C@@H](O)C[C@@H]1O`, the result in the assay on HL-60 [6] and in the assay with HL-60 [5] was Active.
For the compound `C=C1/C(=C\C=C2/CCC[C@]3(C)[C@@H]([C@H](C)[C@H](CCCC)C[C@H](O)C(C)C)CC[C@@H]23)C[C@@H](O)C[C@@H]1O`, the outcome (with HEK293 [1]; in [7]) was Active. Moreover, it took 3.4 nM to reach a half-maximal effect on Vitamin D3 receptor (EC50). Moreover, the Activity entry in assay [2], in [3] and in assay [4] was “Dose-dependent effect” in each case. Further, the result in the assay with HL-60 [5] was inactive.
Take `C=C1/C(=C\C=C2/CCC[C@]3(C)[C@@H]([C@H](C)[C@H](CCO)CCCC)CC[C@@H]23)C[C@@H](O)C[C@@H]1O`: the result (in the assay with HEK293 [1]; in the assay with HL-60 [6]; in the assay on HL-60 [8]; with HL-60 [9]; in assay [11]; in assay [12]) was Active. Moreover, the EC50 on Vitamin D3 receptor came to 1.2 nM. In addition, the Activity entry (in assay [2]; in assay [3]; in [4]; with HEK293 [10]) was “Dose-dependent effect” in each case. In addition, the outcome with HL-60 [5] was inactive.
At Vitamin D3 receptor, `C=C1/C(=C\C=C2/CCC[C@]3(C)[C@@H]([C@H](C)[C@@H](CCCC)C[C@@H](O)C(C)C)CC[C@@H]23)C[C@@H](O)C[C@@H]1O` displayed an EC50 of 20 nM.
In turn, `C=C1/C(=C\C=C2/CCC[C@]3(C)[C@@H]([C@@H](C)[C@H](CCO)CCCC)CC[C@@H]23)C[C@@H](O)C[C@@H]1O` registered an EC50 on Vitamin D3 receptor of 2 nM. Moreover, the result (in assay [13]; in assay [14]; with HL-60 [5]; in assay [15]; with HEK293 [16]) was Active.
In the case of `C=C1/C(=C\C=C2/CCC[C@]3(C)[C@@H]([C@@H](C)[C@@H](CCO)CCCC)CC[C@@H]23)C[C@@H](O)C[C@@H]1O`, the outcome (in the assay with HEK293 [1]; in assay [17]) was Active. Further, on Vitamin D3 receptor, it took 20 nM to reach a half-maximal effect (EC50). Moreover, the Activity result in [2], in assay [3] and in assay [4] was “Dose-dependent effect” throughout. The result with HL-60 [5] was inactive.
The compound `C=C1/C(=C\C=C2/CCC[C@]3(C)[C@@H]([C@H](C)[C@@H](CCO)CCCC)CC[C@@H]23)C[C@@H](O)C[C@@H]1O` came in with an EC50 at Vitamin D3 receptor of 11 nM. In addition, the result in the assay on HL-60 [5] was inactive.
At Vitamin D3 receptor, `C=C1/C(=C\C=C2/CCC[C@]3(C)[C@@H]([C@H](C)[C@H](CCCC)C[C@@H](O)C(C)C)CC[C@@H]23)C[C@@H](O)C[C@@H]1O` showed a concentration giving a half-maximal response (EC50) of 16 nM. Further, the result in the assay with HL-60 [5] was inactive.
